Screens as filed in PubChem.
HSF1 activator = increases HSF-1 driven luciferase reporter signal | NIH3T3-HGL HSF-1 luciferase reporter, MG132, 8 h; 100% = twice DMSO control signal | activation, % at 9 µM | actives 1.7% (n = 300,000);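 active means mean replicate activation of at least 50% with a set share of replicates each reaching 50%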;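 further: 0% = median of the neutral control wells and 100% = twice that signal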
ALR inh = blocks human ALR sulfhydryl oxidase activity. P55789. purified ALR, DTT oxidation, H2O2 HRP-luminol luminescence. inhibition, % (test concentration not listed). actives 3.8% (n = 290,000). AID 485317;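 active means mean replicate inhibition above about 79%, with every replicate also reaching it, limit read from the data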
Target sequence (P55789 whole entry, looked up): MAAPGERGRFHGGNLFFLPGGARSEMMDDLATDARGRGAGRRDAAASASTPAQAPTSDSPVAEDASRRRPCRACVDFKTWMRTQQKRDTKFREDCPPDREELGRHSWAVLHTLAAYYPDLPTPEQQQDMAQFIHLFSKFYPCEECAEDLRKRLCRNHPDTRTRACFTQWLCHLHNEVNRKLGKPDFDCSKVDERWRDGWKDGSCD
HCV core dimer = HCV core protein dimerization inhibition; TR-FRET GST/Flag-core106 dimerization, 1536-well; actives 0.33% (n = 300,000); inhibition, % at 5 µM;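 active means inhibition above the mean of all tested compounds plus 3 SD, set per screening campaign, cut at about 45% in these data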
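Test system: GST/Flag-tagged HCV core106 proteins; Medium: KF-containing HEPES buffer, pH 7.45, DTT, CHAPS, BSA; Times: compound-protein-antibody incubation 4 h at 22.5 °C; Detection: TR-FRET 671 and 617 nm emission; Benchmarks: wells lacking GST-core106 and wells with excess unlabelled core106.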
HSF1 inh = HSF1 inhibition; NIH3T3-HGL HSE-luciferase, MG132-induced, luminescence 8 h; stronger effect = lower value; activity change, negative = inhibition, % at 7.5 µM (by protocol); AID 2098; actives 0.77% (n = 300,000);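 active means more than half of replicate wells show activity change below -50%, luminescence cut by over half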;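 further: luciferase reports HSF-1 transcriptional activity via heat shock element; 0% = median of DMSO wells and -100% = zero luminescence signal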
AI-2 QS modul = Vibrio harveyi AI-2 quorum sensing modulation | AID 2094 | activity change, % at 7.5 µM | actives 0.4% (n = 300,000) | Vibrio harveyi JMH597 AI-2 luminescence/OD600 ratio, 9 h; stronger effect = lower value; strain lacks LuxN and CqsS sensors; 0 = neutral-control median; in the data active means activity change below about -75%, passing the limit was not always enough;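 further: luminescence divided by OD600 gain over 9 h not by final OD600 alone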
PHOSPHO1 inh = blocks human PHOSPHO1 phosphatase activity | AID 1565 | inhibition, % at 13.3 µM | actives 1.1% (n = 290,000) | Q8TCT1 | recombinant PHOSPHO1, absorbance phosphatase assay; in the data active means inhibition above about 60%
Target sequence (Q8TCT1 whole entry, looked up): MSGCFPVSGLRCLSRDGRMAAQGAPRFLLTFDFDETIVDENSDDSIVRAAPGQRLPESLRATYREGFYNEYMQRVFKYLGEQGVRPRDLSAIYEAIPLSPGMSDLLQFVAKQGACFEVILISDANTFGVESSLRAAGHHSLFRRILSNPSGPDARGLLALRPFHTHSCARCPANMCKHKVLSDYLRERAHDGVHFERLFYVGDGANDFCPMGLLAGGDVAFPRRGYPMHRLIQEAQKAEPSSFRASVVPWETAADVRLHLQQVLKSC
The depositor's hits bear a star; ? = inconclusive; nt = no result given; ! = not active in a repeat. Most compounds without a hit are left out; they make up all but 6.8% or so of the library.

SMILES | HSF1 activator | ALR inh | HCV core dimer | HSF1 inh | AI-2 QS modul | PHOSPHO1 inh
Cc1cc(C)c2[nH]c(=O)c(CN(Cc3ccco3)C(=S)NCC3CCCO3)cc2c1 (stereo unspecified) | 70* | 0 | 3 | 41 | -11 | -7
CC(C)OC(=O)CSc1nnnn1-c1ccc2c(c1)OCCO2 | 19 | 0 | -1 | 26 | 16 | 56
O=C1OCC/C1=C\c1ccc2c(c1)OCO2 | 13 | -5 | -9 | -2 | -7 | 12
CCOC(=O)c1sc(N2C(=O)C(O)=C(C(=O)c3ccco3)C2c2cccc(Cl)c2)nc1C (stereo unspecified) | 39 | nt | -19 | 24 | 52 | 15
CCOc1c(C)cc(-c2ncccc2O)cc1C | 3 | 92*! | 2 | 11 | 15 | 10
CCCc1ccc2oc(C(=O)NCCN3CCCC(O)C3)c(C)c2c1 (stereo unspecified) | 62* | nt | nt | 33 | 1 | nt
CCOc1ccc(C(O)(c2ccccc2)C(CN2CCCC2)c2ccccc2)cc1 (stereo unspecified) | 12 | 7 | -1 | -3 | 3 | 7
O=C(NC1CCCC1)C(c1cccnc1)N(C(=O)c1ccco1)c1ccc(F)cc1 (stereo unspecified) | 10 | nt | -2 | -1 | 9 | 40
Cc1ccc(-n2c(-c3cccnc3)n[nH]c2=S)c(C)c1 | -1 | 84* | -2 | 3 | -16 | 60*
COC(=O)c1c(C)[nH]c(C(=O)/C=C/c2ccccc2Cl)c1C | 3 | 0 | 2 | 4 | 4 | 16
Cc1ccc(S(=O)(=O)NCC(=O)OCC(=O)NCc2cccs2)cc1 | 13 | -10 | -9 | -3 | 8 | nt
CCOC(=O)c1[nH]c(C)c(C(=O)Nc2ccc(C)c(C)c2)c1C | 12 | 17 | 1 | 11 | 31 | 2
Cn1c(SCCCC(=O)c2ccccc2)nnc1-c1ccncc1 | 4 | -12 | -14 | 0 | 13 | 68*
O=C1/C(=C/c2ccc(O)c(O)c2)Oc2cc(O)ccc21 | nt | 98* | -37 | nt | nt | 4
Cc1ccc2cc(CCNS(=O)(=O)c3ccc(Cl)cc3)c(=O)[nH]c2c1C | 20 | nt | 8 | 8 | 7 | 12
CC1CCN(C(=S)c2ccc(O)cc2)CC1 | 20 | 96* | -4 | -1 | 9 | 12
CC1CCCCN1S(=O)(=O)c1cccc2nonc12 (stereo unspecified) | -10 | -6 | nt | 2 | 14 | 37
CC/C(=N\NC(=O)c1ccc(N(C)C)cc1)c1ccccc1 | 17 | nt | -11 | 3 | 15 | 4
O=C1CC(c2ccc(O)c(O)c2)Oc2c1ccc(O)c2O (stereo unspecified) | nt | 98* | -7 | nt | nt | -1
COC(=O)Cn1c(=O)c2c(nc3n2CC(C)CN3Cc2ccccc2)n(C)c1=O (stereo unspecified) | 3 | 5 | 3 | 0 | 32 | 14
Nc1nc(-c2ccccc2)nc(-c2ccccc2O)n1 | 41 | -1 | -15 | 11 | -5 | nt
O=C1C(=Nc2cccc(Cl)c2)CC(c2ccc(Cl)cc2)N1c1cccc(Cl)c1 (stereo unspecified) | 9 | -3 | nt | 1 | 12 | 20
Cc1cccc(N2CCN(Cc3nc(-c4ccccc4Cl)oc3C)CC2)n1 | -70 | 1 | 9 | -60* | 18 | 2
COc1ccc(-c2nc(CS(=O)CC(=O)NCCCN3CCOCC3)c(C)o2)cc1OC (stereo unspecified) | 18 | 99* | -14 | 7 | -6 | 21
CCc1ccccc1NC(=O)CSc1nc(C)c(C)o1 | -11 | 99* | nt | -1 | 11 | 22
SMILES | HSF1 activator | ALR inh | HCV core dimer | HSF1 inh | AI-2 QS modul | PHOSPHO1 inh
O=C(CSc1n[nH]c(-c2ccncc2)n1)c1ccccc1 | -11 | 26 | 3 | 0 | 18 | 33
CC(=O)Nc1ccc(S[C@@H](CCN2CC[C@H](O)CCC2=O)c2ccccc2)cc1 | nt | 99* | nt | nt | nt | nt
COc1cc(NCc2ccccc2)c2ncn(C(C)C)c2c1 | nt | 98* | nt | nt | nt | nt
Oc1c(C(c2cccs2)N2CCN(c3ccccc3)CC2)sc2ncnn12 (stereo unspecified) | -9 | 97* | 3 | -3 | 21 | -10
COc1ccc(C(=O)n2cc(C(=O)c3cc(C)ccc3O)cn2)cc1 | 3 | 98* | -1 | 5 | 4 | 0
Cc1ccc(CCNC(=O)C2CCCN(S(=O)(=O)c3cnc[nH]3)C2)cc1 (stereo unspecified) | 0 | 49 | 2 | 0 | 54 | -2
O=C(Nc1nc2cc3c(cc2s1)OCCO3)c1ccc([N+](=O)[O-])o1 | 104* | -31 | 5 | 92 | 29 | 27
O=[N+]([O-])c1ccc(NC(=S)NCCc2ccccc2)cc1 | 21 | -9 | 1 | 5 | -16 | -21
c1ccc(CCc2ccncc2)cc1 | 56* | -15 | 8 | 9 | 8 | 29
CC(C)C/C=C1\CCc2c([nH]c3ccccc23)C1=O | 59* | nt | -1 | 51 | 7 | 28
CC(=O)OCC(=O)[C@@]1(O)[C@H](C)C[C@H]2[C@@H]3CCC4=CC(=O)C=C[C@]4(C)[C@@]3(F)[C@@H](O)C[C@@]21C | -50 | nt | -11 | -42 | 8 | -9
Cc1coc2c(C)c3oc(=O)c(CCC(=O)NCCC(=O)O)c(C)c3cc12 | 1 | 0 | 2 | 2 | 16 | -20
Oc1ccc(-c2cn3cc(C(F)(F)F)ccc3n2)cc1 | 48 | 90* | -15 | 37 | -1 | 4
N/C(=N\OC(=O)c1cccc(Cn2cc(C(F)(F)F)ccc2=O)c1)c1ccc(Cl)cc1 | 8 | -3 | 3 | 10 | 19 | 37
CC(=O)OCCNc1cc(SCc2ccco2)c2nonc2c1[N+](=O)[O-] | 17 | nt | 4 | -1 | 75 | 3
CC1CCN(C(=O)C(C)NCc2ccc(F)cc2)CC1 (stereo unspecified) | 29 | 4 | -9 | 5 | nt | 3
Cc1ccc(CCNC(=O)C2CCC(=O)N2Cc2ccc(F)cc2)cc1 (stereo unspecified) | -4 | -5 | 2 | -2 | 8 | 34
Cc1ccc(/C=N/Nc2cn[nH]c(=O)n2)o1 | -2 | -2 | -7 | -8 | 1 | 20
Cc1ccc2c(COC(=O)c3ccccc3Br)cc(=O)oc2c1 | 88* | -17 | -8 | 44 | -2 | 35
CS(=O)(=O)c1cccc(C(=O)OCC(=O)NC(=O)Nc2ccccc2F)c1 | nt | 1 | nt | nt | nt | nt
COc1ccccc1-c1nc(C#N)c(N2CCN(Cc3ccccc3)CC2)o1 | 40 | -22 | 7 | 17 | -16 | -29
C#CC[N+]1(CC#Cc2ccccc2)CCCCC1 | 82* | -1 | 2 | 49 | 22 | -8
O=C(NC1CCCCC1)C(c1ccco1)N(Cc1cccnc1)C(=O)C1COc2ccccc2O1 (stereo unspecified) | 13 | -3 | 3 | -5 | 15 | 21
Cc1cc(NC(=S)N(Cc2ccc(Br)cc2)Cc2ccc(C(=O)O)cc2)ccc1Cl | 58* | 6 | 29 | 49 | 18 | -1
Cc1sc(NC(=O)Cn2[nH]c(=O)c3ccccc3c2=O)nc1-c1ccccc1 | 3 | ? | 49* | -6 | 7 | -1
